# Measured values pooled from the literature.
# Organism: Lodderomyces parapsilosis
# Effect on: microbial growth
# Technique: broth dilution
SMILES,strain,time,MIC [µg/mL]
OC(Cn1cncn1)(Cn1cncn1)c1ccc(F)cc1F,ATCC22019,48 h,50
CCCCCN1CCN(CC(O)(Cn2cncn2)c2ccc(F)cc2F)CC1 (stereo not drawn),ATCC22019,48 h,15.6
O=C1/C(=C/c2cc(O)c(O)c(O)c2)Oc2ccccc21,,,8
C[C@@H]1[C@H](O)[C@@H](C)/C=C/C=C/C=C/C=C/C=C/C=C/C=C/[C@H](O[C@@H]2O[C@H](C)[C@@H](O)[C@H](N)[C@@H]2O)C[C@@H]2O[C@](O)(C[C@@H](O)C[C@@H](O)[C@H](O)CC[C@@H](O)C[C@@H](O)CC(=O)O[C@H]1C)C[C@H](O)[C@H]2C(=O)O,ATCC22019,,0.5
CCCCCN1CCNCC1,ATCC22019,48 h,> 31.3
C[C@@H]1[C@H](O)[C@@H](C)/C=C/C=C/C=C/C=C/C=C/C=C/C=C/[C@H](O[C@@H]2O[C@H](C)[C@@H](O)[C@H](N)[C@@H]2O)C[C@@H]2O[C@](O)(C[C@@H](O)C[C@@H](O)[C@H](O)CC[C@@H](O)C[C@@H](O)CC(=O)O[C@H]1C)C[C@H](O)[C@H]2C(=O)O,,,0.5 to 1
OC(Cn1cncn1)(Cn1cncn1)c1ccc(F)cc1F,ATCC22019,,1
CN1CCN(CC(O)(Cn2cncn2)c2ccc(F)cc2F)CC1 (stereo not drawn),ATCC22019,48 h,0.975
CCCCNS(=O)(=O)c1ccc(-c2ccc3oc(C(=O)c4cc(O)c(O)c(O)c4)cc3c2)cc1,,,8 to 16
